Experiments:
[1] = system: SK-OV-3; experiment: Cytotoxicity against human ovary adenocarcinoma SKOV3 cells assessed as reduction in optical density by MTT assay; assay type: functional, cell-based; details: SK-OV-3, Female gonad
Method in brief: (§1)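 Cells were cultured in RPMI-1640 with 10% (v/v) fetal calf serum, 100 µg ml-1 penicillin and 100 µg ml-1 streptomycin at 37 °C in humidified 5% CO2. Compounds were dissolved in DMSO, with final DMSO at 2% (v/v) or lower. MTT staining was used, with three replicate wells per point. IC50 is the concentration giving a 50% drop in optical density versus untreated cells.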

[2] = system: 769-P; experiment: Cytotoxicity against human renal carcinoma 769-P cells assessed as reduction in optical density by MTT assay; assay type: functional, cell-based; method in brief: as §1
[3] = system: Mus musculus; experiment: Neurotoxicity in C57BL/6 mouse at 1 to 500 mg/kg, ip for 14 days; assay type: toxicity, organism-based; set-up: dose 1-500 mg/kg, route intraperitoneal; details: in vivo, 336 h
Method in brief: (§2)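 Healthy C57BL/6 mice (9–12 weeks, 18–22 g) were fasted overnight with free access to water. Each received a single i.p. dose of 1.0–500 mg kg-1 in 0.5% CMC-Na, 10 mice per group (5 male, 5 female). Mice were watched continuously for 2 h, intermittently to 24 h, then occasionally to 14 days for tremor, twitch, jumping and supination. At day 14 they were killed and heart, liver and kidneys were examined macroscopically.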

[4] = Antitumor activity in mouse Sarcoma 180 cells inoculated mouse assessed as tumor inhibition rate at one fifth of LD50 concentration once a day for consecutive 7 days by ip; assay type: functional; set-up: scale not given: the % may be the effect or the level left
Method in brief: (§3)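 Each tumour line was first grown in mice for 7 days, then harvested. Viable cells (2 × 10^6 per mouse) were injected s.c. into the armpit. Dosing began 24 h later: i.p., about one fifth of LD50, daily for 7 days, 10 female mice per group. […] Body weight was recorded every 3 days. Tumours were excised and weighed on day 21 to give inhibition rate.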

[5] = system: Mus musculus; experiment: Toxicity in C57BL/6 mouse assessed as liver damage at 1 to 500 mg/kg, ip for 14 days; assay type: organism-based; set-up: dose 1-500 mg/kg, route intraperitoneal; details: in vivo, 336 h; method in brief: as §2
[6] = system: Mus musculus; experiment: Toxicity in C57BL/6 mouse assessed as maximum weight loss at 30 mg/kg, ip; assay type: organism-based; set-up: dose 30 mg/kg, route intraperitoneal; details: in vivo
Method in brief: (§4)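 Tumor-bearing mice, 10 females per group, were inoculated s.c. in the armpit with 2 × 10^6 viable tumor cells. Compound was given i.p. once daily for 7 consecutive days, starting 24 h after inoculation. […] Body weight was recorded every 3 days until sacrifice on day 21.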

[7] = system: BGC-823; experiment: Cytotoxicity against human gastric carcinoma BGC823 cells assessed as reduction in optical density by MTT assay; assay type: functional, cell-based; method in brief: as §1
[8] = system: CT26; experiment: Antitumor activity in mouse CT26 colon cancer cells inoculated mouse assessed as tumor inhibition rate at one fifth of LD50 concentration once a day for consecutive 7 days by ip; assay type: functional; set-up: scale not given: the % may be the effect or the level left; method in brief: as §3
[9] = system: Mus musculus; experiment: Toxicity in C57BL/6 mouse assessed as kidney damage at 1 to 500 mg/kg, ip for 14 days; assay type: organism-based; set-up: dose 1-500 mg/kg, route intraperitoneal; details: in vivo, 336 h; method in brief: as §2
[10] = system: B16; experiment: Antitumor activity in mouse B16 melanoma cell lines cells inoculated mouse assessed as tumor inhibition rate at one fifth of LD50 concentration once a day for consecutive 7 days by ip; assay type: functional; set-up: scale not given: the % may be the effect or the level left; method in brief: as §3
[11] = system: A-375; experiment: Cytotoxicity against human malignant melanoma A375 cells assessed as reduction in optical density by MTT assay; assay type: functional, cell-based; method in brief: as §1
[12] = system: Mus musculus; experiment: Toxicity in C57BL/6 mouse assessed as heart damage at 1 to 500 mg/kg, ip for 14 days; assay type: organism-based; set-up: dose 1-500 mg/kg, route intraperitoneal; details: in vivo, 336 h; method in brief: as §2
[13] = system: KB; experiment: Cytotoxicity against human epidermoid carcinoma of the nasopharynx KB cells assessed as reduction in optical density by MTT assay; assay type: functional, cell-based; method in brief: as §1
[14] = Antitumor activity in mouse Lewis lung cancer cells inoculated mouse assessed as tumor inhibition rate at one fifth of LD50 concentration once a day for consecutive 7 days by ip; assay type: functional, Cancer cell lines; set-up: scale not given: the % may be the effect or the level left; method in brief: as §3
[15] = system: H22; experiment: Antitumor activity in mouse H22 liver cancer cells inoculated mouse assessed as tumor inhibition rate at one fifth of LD50 concentration once a day for consecutive 7 days by ip; assay type: functional; set-up: scale not given: the % may be the effect or the level left; method in brief: as §3
[16] = Acute toxicity in ip treated C57BL/6 mouse for 14 days; assay type: organism-based; details: in vivo
Method in brief: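 C57BL/6 mice (9–12 weeks, 18–22 g) were fasted overnight with free water. They received single i.p. doses of 1.0–500 mg kg-1 in 0.5% CMC-Na, 10 mice per group (5 male, 5 female). Mice were watched continuously for 2 h, then intermittently to 24 h, then occasionally to 14 days. Heart, liver and kidneys were checked macroscopically. LD50 was derived graphically.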

[17] = system: Mus musculus; experiment: Toxicity in C57BL/6 mouse assessed as maximum weight loss at 40 mg/kg, ip; assay type: organism-based; set-up: dose 40 mg/kg, route intraperitoneal; details: in vivo; method in brief: as §4
[18] = system: Mus musculus; experiment: Toxicity in C57BL/6 mouse assessed as maximum weight loss at 10 mg/kg, ip; assay type: organism-based; set-up: dose 10 mg/kg, route intraperitoneal; details: in vivo
[19] = system: Mus musculus; experiment: Toxicity in C57BL/6 mouse assessed as maximum weight loss at 50 mg/kg, ip; assay type: organism-based; set-up: dose 50 mg/kg, route intraperitoneal; details: in vivo

Row | Compound | IC50 [1] [µM] | IC50 [2] [µM] | Activity [3] | Activity [4] [%] | Activity [5] | Activity [6] [%] | IC50 [7] [µM] | Activity [8] [%] | Activity [9] | Activity [10] [%] | IC50 [11] [µM] | Activity [12] | IC50 [13] [µM] | Activity [14] [%] | Activity [15] [%] | LD50 at 336 h [16] [mg/kg] | Activity [17] [%] | Activity [18] [%] | Activity [19] [%]
1 | c1ccc2c(c1)c1ccncc1n2CCCCCn1c2ccccc2c2ccncc21 | > 200 | 15.3 | Non-toxic | 43.8 | Non-toxic | 10 | 23.5 | 48.6 | Non-toxic | 26.1 | 10.2 | Non-toxic | > 200 | 42.5 | 40.4 |  |  |  | 
2 | COc1cc(-c2nccc3c4ccccc4n(CCCCCCn4c5ccccc5c5ccnc(-c6cc(OC)c(OC)c(OC)c6)c54)c23)cc(OC)c1OC | > 200 | 16.8 | Non-toxic |  | Non-toxic |  | > 200 | 45.8 | Non-toxic |  | 5.9 | Non-toxic | > 200 | 43.3 |  | 200 | 7.2 |  | 
3 | COc1ccc2c3ccnc(C)c3n(CCCCn3c4cc(OC)ccc4c4ccnc(C)c43)c2c1 | 7.1 | 65.6 | Non-toxic |  | Non-toxic |  | 75.7 | 45.5 | Non-toxic |  | 6.2 | Non-toxic | 2.8 | 38.1 |  |  |  | 7.7 | 
4 | COc1ccc2c3ccnc(C)c3n(CCCCCn3c4cc(OC)ccc4c4ccnc(C)c43)c2c1 | 1.7 | 81 |  |  |  |  | 58.6 |  |  |  | < 1.4 |  | 5 |  |  |  |  |  | 
5 | COc1ccc2c3ccnc(C)c3n(CCCCCCn3c4cc(OC)ccc4c4ccnc(C)c43)c2c1 | 11.7 | > 200 |  |  |  |  | > 200 |  |  |  | 35.3 |  | 155 |  |  |  |  |  | 
6 | COc1ccc2c3ccnc(C)c3n(CCCCCCCn3c4cc(OC)ccc4c4ccnc(C)c43)c2c1 | 10.2 | 114 |  |  |  |  | 104 |  |  |  | 113 |  | 38.6 |  |  |  |  |  | 
7 | COc1ccc2c3ccnc(C)c3n(CCCCCCCCn3c4cc(OC)ccc4c4ccnc(C)c43)c2c1 | 7.1 | 65.6 |  |  |  |  | 75.7 |  |  |  | 6.2 |  | 2.8 |  |  |  |  |  | 
8 | CCCCOc1ccc2c3ccnc(C)c3n(CCCCn3c4cc(OCCCC)ccc4c4ccnc(C)c43)c2c1 | 5.5 | > 200 |  |  |  |  | 8.5 |  |  |  | 3.8 |  | 6.8 |  |  |  |  |  | 
9 | Cc1nccc2c3ccc(OC(C)C)cc3n(CCCCCCn3c4cc(OC(C)C)ccc4c4ccnc(C)c43)c12 | 17.1 | 95.4 | Non-toxic | 40.6 | Non-toxic |  | 194 | 51.2 | Non-toxic | 20.5 | 18.5 | Non-toxic | 19.8 | 49.6 | 39.7 |  | 10.2 |  | 
10 | CC(C)c1nccc2c3ccccc3n(CCCCCCn3c4ccccc4c4ccnc(C(C)C)c43)c12 | 31.8 | 18.5 |  |  |  |  | > 200 |  |  |  | 53.5 |  | > 200 |  |  |  |  |  | 
11 | c1cncc(-c2nccc3c4ccccc4n(CCCCn4c5ccccc5c5ccnc(-c6cccnc6)c54)c23)c1 | 36.8 | > 200 |  |  |  |  | > 200 |  |  |  | 85.3 |  | > 200 |  |  |  |  |  | 
12 | c1cncc(-c2nccc3c4ccccc4n(CCCCCCn4c5ccccc5c5ccnc(-c6cccnc6)c54)c23)c1 | 14.9 | > 200 | Non-toxic | 40.5 | Non-toxic |  | 14.1 | 50.6 | Non-toxic | 24.3 | 5.3 | Non-toxic | 13.3 | 43.2 | 35 |  |  |  | 11.9
13 | c1ccc2c(c1)c1ccncc1n2CCCCn1c2ccccc2c2ccncc21 | > 200 |  | Non-toxic |  | Non-toxic |  | 59.7 | 39.7 | Non-toxic |  | > 200 | Non-toxic | > 200 | 34.2 |  |  | 14.5 |  | 
14 | c1ccc2c(c1)c1ccncc1n2CCCCCCn1c2ccccc2c2ccncc21 | 38.9 | 12.8 | Non-toxic |  | Non-toxic |  | 13.8 | 32.4 | Non-toxic | 24.8 | 10.8 | Non-toxic | 13.9 | 37.7 | 31.2 | 200 | 15 |  | 
15 | c1ccc2c(c1)c1ccncc1n2CCCCCCCCn1c2ccccc2c2ccncc21 | 33.5 | > 200 |  |  |  |  | > 200 |  |  |  | > 200 |  | > 200 |  |  |  |  |  | 
16 | Brc1ccc2c(c1)c1ccncc1n2CCCCn1c2ccc(Br)cc2c2ccncc21 | 8.9 | 3.1 |  |  |  |  | > 200 |  |  |  | > 200 |  | > 200 |  |  |  |  |  | 
17 | Cc1nccc2c3ccccc3n(CCCn3c4ccccc4c4ccnc(C)c43)c12 | 26.4 | 145 |  |  |  |  | > 200 |  |  |  | 69.5 |  | 160 |  |  |  |  |  | 
18 | Cc1nccc2c3ccccc3n(CCCCn3c4ccccc4c4ccnc(C)c43)c12 | 4.8 | 6.5 | Non-toxic | 56.2 | Non-toxic |  | 22.3 | 50.8 | Non-toxic | 29.9 | 13.1 | Non-toxic | 6.4 | 40.4 | 42.3 |  | 21.5 |  | 
19 | Cc1nccc2c3ccccc3n(CCCCCn3c4ccccc4c4ccnc(C)c43)c12 | 18.8 | > 200 |  |  |  |  | > 200 |  |  |  | > 200 |  | > 200 |  |  |  |  |  | 
20 | Cc1nccc2c3ccccc3n(CCCCCCn3c4ccccc4c4ccnc(C)c43)c12 | 16.9 | 149 | Non-toxic |  | Non-toxic |  | 134 | 39.6 | Non-toxic |  | 38 | Non-toxic | 87.9 | 42.1 |  |  | 5.1 |  | 
21 | Cc1nccc2c3ccccc3n(CCCCCCCCCCn3c4ccccc4c4ccnc(C)c43)c12 | 8.5 | 16.2 |  |  |  |  | > 200 |  |  |  | > 200 |  | > 200 |  |  |  |  |  | 
22 | CCOC(=O)c1cc2c(cn1)[nH]c1ccccc12 | 92.6 | 175 | Non-toxic | 35.2 |  |  | > 200 |  |  |  | > 200 |  | > 200 |  |  | 32.6 |  | 11.8 | 
23 | O=P1(N(CCCl)CCCl)NCCCO1 (stereo not drawn) [CYCLOPHOSPHAMIDE ANHYDROUS] |  |  |  | 85.6 |  |  |  | 97.2 |  | 86.5 |  |  |  | 97.8 | 83.8 |  |  |  | 7.7
